# Reference: ChEMBL document CHEMBL4196151, “Anti-inflammatory Potential of Flavonoids from the Aerial Parts of Corispermum marschallii” (J Nat Prod, 2018)
# What was measured:
# Neutrophil [1] = test: Cytotoxicity against LPS-stimulated human neutrophils assessed as reduction in cell viability up to 50 uM incubated for 1 hr followed by LPS stimulation by propidium iodide staining based method
# Procedure, shortened: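 Viability measured by propidium iodide staining in neutrophils (1 × 10^6/mL) cultured in RPMI 1640. Compounds at final 10, 20, 50 μM were added 1 h before LPS (100 ng/mL). Read-out by cytometry, with 0.1% Triton X-100 as positive control.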
# Neutrophil [2] = test: Antiinflammatory activity against f-MLP-stimulated human neutrophils assessed as reduction in ROS production incubated for 40 mins measured at intervals of 2 mins by luminol-dependent chemiluminescence assay; format: functional, cell-based
# Procedure, shortened: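 Freshly isolated human neutrophils suspended in HBSS at 2.0 × 10^5/mL and incubated with compounds at final 5, 10, 20 μM, diluted from DMSO stocks. ROS release triggered by f-MLP and read by luminol-dependent chemiluminescence. Quercetin served as positive control. Data as mean ± SEM, ANOVA with Tukey post hoc test.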
# Neutrophil [3] = test: Antiinflammatory activity against LPS-stimulated human neutrophils assessed as reduction in IL-8 production incubated for 1 hr followed by LPS stimulation measured after 18 to 24 hrs by ELISA; format: functional, cell-based
# Procedure, shortened: (§1)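 Human neutrophils isolated from buffy coat, 1.0 × 10^6/mL in RPMI 1640 with 10% FBS, 10 mM HEPES, 2 mM L-glutamine. Compounds added from 10 mM DMSO stocks at final 10, 20, 50 μM, 1 h before LPS (100 ng/mL). Culture at 37 °C, 5% CO2. Supernatants taken after 18 h by centrifugation and cytokine measured by ELISA. Quercetin positive control; mean ± SEM, ANOVA with Tukey.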
# Neutrophil [4] = test: Antiinflammatory activity against LPS-stimulated human neutrophils assessed as reduction in TNFalpha production incubated for 1 hr followed by LPS stimulation measured after 18 to 24 hrs by ELISA; format: functional, cell-based; procedure, shortened: as §1
Structure (SMILES),Activity (Neutrophil [1]),IC50 (Neutrophil [2]) [µM],IC50 (Neutrophil [3]) [µM],IC50 (Neutrophil [4]) [µM]
COc1c(O)cc2oc(-c3ccc(O)c(O)c3)c(O[C@@H]3O[C@H](CO[C@@H]4O[C@H](CO)[C@@H](O)[C@H](O)[C@H]4O)[C@H](O)[C@H](O)[C@H]3O)c(=O)c2c1O,Non-Toxic,5.7,28.9,9.3
COc1c(O)cc2oc(-c3ccc(O)c(O)c3)c(O[C@@H]3O[C@H](CO[C@@H]4OC[C@H](O)[C@H](O)[C@H]4O)[C@H](O)[C@H](O)[C@H]3O)c(=O)c2c1O,Non-Toxic,5.7,25.5,
O=c1c(O)c(-c2ccc(O)c(O)c2)oc2cc(O)cc(O)c12 [QUERCETIN],,4.4,33,20.4
COc1cc(/C=C/C(=O)OC[C@H]2O[C@@H](Oc3cc4oc(-c5ccc(O)c(O)c5)c(O[C@@H]5O[C@H](CO)[C@H](O)[C@H](O)[C@H]5O)c(=O)c4c(O)c3OC)[C@H](O)[C@@H](O)[C@@H]2O)ccc1O,Non-Toxic,36.6,46.7,23.2
COc1c(O)cc2oc(-c3ccc(O)c(O)c3)c(O[C@@H]3O[C@H](CO)[C@H](O)[C@H](O)[C@H]3O[C@@H]3OC[C@](O)(CO)[C@H]3O)c(=O)c2c1O,Non-Toxic,7.1,7.2,12.8
COc1c(O[C@@H]2O[C@H](CO)[C@@H](O)[C@H](O)[C@H]2O)cc2oc(-c3ccc(O)c(O)c3)c(O[C@@H]3O[C@H](CO)[C@H](O)[C@H](O)[C@H]3O)c(=O)c2c1O,Non-Toxic,26.9,66,
COc1c(O)cc2oc(-c3ccc(O)c(O)c3)c(O[C@@H]3O[C@H](CO)[C@H](O)[C@H](O)[C@H]3O)c(=O)c2c1O,,3.4,8,7.7
COc1cc(/C=C/C(=O)OC[C@H]2O[C@@H](Oc3cc4oc(-c5ccc(O)c(OC)c5)c(O[C@@H]5O[C@H](CO)[C@H](O)[C@H](O)[C@H]5O)c(=O)c4c(O)c3OC)[C@H](O)[C@@H](O)[C@@H]2O)ccc1O,Non-Toxic,6,,20.7
COc1c(O)cc2oc(-c3ccc(O)cc3)c(O[C@@H]3O[C@H](CO)[C@H](O)[C@H](O)[C@H]3O)c(=O)c2c1O,,15.4,18.1,11.7
COc1c(O)cc2oc(-c3ccc(O)c(O)c3)c(O[C@@H]3O[C@H](CO)[C@H](O)[C@H](O)[C@H]3O[C@@H]3OC[C@](O)(CO[C@@H]4OC[C@H](O)[C@H](O)[C@H]4O)[C@H]3O)c(=O)c2c1O,Non-Toxic,5.4,24.5,9.7
COc1cc(-c2oc3cc(O)c(OC)c(O)c3c(=O)c2O[C@@H]2O[C@H](CO)[C@H](O)[C@H](O)[C@H]2O)ccc1O,Non-Toxic,38.5,51.9,16.3
COc1cc(-c2oc3cc(O[C@@H]4O[C@H](CO)[C@@H](O)[C@H](O)[C@H]4O)c(OC)c(O)c3c(=O)c2O[C@@H]2O[C@H](CO)[C@H](O)[C@H](O)[C@H]2O)ccc1O,Non-Toxic,31.5,25.7,16.3
